Assay results as given in ChEMBL document CHEMBL1671800, “Synthesis and antimycobacterial properties of N-substituted 6-amino-5-cyanopyrazine-2-carboxamides” (2011).
≈ marks a conversion by molar mass, not a printed value. Calls of active or inactive are those of the source. The rule behind the calls is not given here.

Tests used:
[1] = tested on: Mycobacterium tuberculosis; assay: Antimycobacterial activity against Mycobacterium tuberculosis H37Rv CNCTC My 331/88 after 14 days by microdilution method; format: functional; conditions: H37Rv CNCTC My 331/88, 336 h
Procedure, shortened: (§1)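 Compounds in DMSO were diluted in Šula's semisynthetic medium, pH 5.5, to final 200–3.125 μg/mL, with DMSO at most 1% (v/v). Mycobacteria were added as a suspension in isotonic saline and grown at 37 °C. MIC was read visually after 14 days as the lowest concentration inhibiting growth.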

Enterobacter sp. = assay: Antibacterial activity against Enterobacter sp. J 14365/ 08 after 24 to 48 hrs by broth microdilution method; format: functional, organism-based
Staphylococcus aureus [2] = assay: Antibacterial activity against methicillin-resistant Staphylococcus aureus H 5996/08 after 24 to 48 hrs by broth microdilution method; format: functional, organism-based
Procedure, shortened: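 Strains were subcultured on Mueller-Hinton agar at 35 °C, and the inoculum was suspended in 0.85% saline to 0.5 McFarland (1.5×10^8 CFU/mL). Microdilution was done in Mueller-Hinton broth, pH 7.0, with final DMSO at most 1% (v/v). MIC, set at 95% growth inhibition versus control, was read after 24 and 48 h of static incubation at 35 °C.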

Mycobacterium kansasii = assay: Antimycobacterial activity against Mycobacterium kansasii CNCTC My 235/80 after 6 days by microdilution method; format: functional; conditions: CNCTC My 235/80, 144 h
Procedure, shortened: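 Compounds were dissolved in DMSO and diluted in Šula's semisynthetic medium at pH 5.5, at final concentrations of 200 to 3.125 μg/mL in twofold steps; DMSO stayed ≤1% v/v. The strain was added as a suspension in isotonic saline and incubated at 37 °C. Growth was read visually after 6 days; MIC is the lowest concentration that inhibited growth. Pyrazinamide served as standard.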

Staphylococcus aureus [3] = assay: Antibacterial activity against Staphylococcus aureus CCM 4516/08 after 24 to 48 hrs by broth microdilution method; format: functional, organism-based
Procedure, shortened: (§2)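 Strains subcultured on Mueller-Hinton agar at 35 °C and passaged onto MHA before testing. Inoculum suspended in sterile 0.85% saline and adjusted to 0.5 McFarland (1.5×10^8 CFU/mL). Compounds in DMSO (final ≤1% v/v) in Mueller-Hinton broth at pH 7.0, with medium and DMSO-alone controls. Static incubation at 35 °C; MIC taken as 95% growth inhibition versus control at 24 and 48 h.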

Mycobacterium avium [4] = assay: Antimycobacterial activity against Mycobacterium avium CNCTC My 152/73 after 14 days by microdilution method; format: functional; conditions: CNCTC My 152/73, 336 h; procedure, shortened: as §1
Klebsiella pneumoniae [5] = assay: Antibacterial activity against ESBL-positive Klebsiella pneumoniae J 14368/08 after 24 to 48 hrs by broth microdilution method; format: functional, organism-based
Pseudomonas aeruginosa = assay: Antibacterial activity against Pseudomonas aeruginosa CCM 1961 after 24 to 48 hrs by broth microdilution method; format: functional, organism-based; procedure, shortened: as §2
Escherichia coli = assay: Antibacterial activity against Escherichia coli CCM 4517 after 24 to 48 hrs by broth microdilution method; format: functional, organism-based; procedure, shortened: as §2
[6] = tested on: Staphylococcus epidermidis; assay: Antibacterial activity against Staphylococcus epidermidis H 6966/08 after 24 to 48 hrs by broth microdilution method; format: functional, organism-based
Klebsiella pneumoniae [7] = assay: Antibacterial activity against Klebsiella pneumoniae D11750/08 after 24 to 48 hrs by broth microdilution method; format: functional, organism-based
Mycobacterium avium [8] = assay: Antimycobacterial activity against Mycobacterium avium CNCTC My 80/72 after 14 days by microdilution method; format: functional; conditions: CNCTC My 80/72, 336 h; procedure, shortened: as §1
Trichosporon beigelii [9] = assay: Antifungal activity against Trichosporon beigelii 1188 after 48 hrs by broth microdilution method; format: functional
Procedure, shortened: (§3)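 Broth microdilution. Compounds in DMSO were diluted twofold in RPMI 1640 with glutamine, buffered to pH 7.0 with MOPS. Final DMSO was at most 2.5% (v/v). Plates were incubated statically, in the dark and humid, at 35 °C and read at 24 and 48 h.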

Candida tropicalis [10] = assay: Antifungal activity against Candida tropicalis 156 after 48 hrs by broth microdilution method; format: functional; procedure, shortened: as §3
Pichia kudriavzevii [11] = assay: Antifungal activity against Candida krusei E28 after 24 hrs by broth microdilution method; format: functional; procedure, shortened: as §3
Nakaseomyces glabratus [12] = assay: Antifungal activity against Candida glabrata 20/I after 48 hrs by broth microdilution method; format: functional; procedure, shortened: as §3
Aspergillus fumigatus [13] = assay: Antifungal activity against Aspergillus fumigatus 231 after 24 hrs by broth microdilution method; format: functional; procedure, shortened: as §3
Candida tropicalis [14] = assay: Antifungal activity against Candida tropicalis 156 after 24 hrs by broth microdilution method; format: functional; procedure, shortened: as §3
Lichtheimia corymbifera [15] = assay: Antifungal activity against Absidia corymbifera 272 after 24 hrs by broth microdilution method; format: functional; procedure, shortened: as §3
Nakaseomyces glabratus [16] = assay: Antifungal activity against Candida glabrata 20/I after 24 hrs by broth microdilution method; format: functional; procedure, shortened: as §3
Candida albicans [17] = assay: Antifungal activity against Candida albicans ATCC 44859 after 48 hrs by broth microdilution method; format: functional; procedure, shortened: as §3
Candida albicans [18] = assay: Antifungal activity against Candida albicans ATCC 44859 after 24 hrs by broth microdilution method; format: functional; procedure, shortened: as §3
[19] = tested on: Trichophyton mentagrophytes; assay: Antifungal activity against Trichophyton mentagrophytes 445 after 72 hrs by broth microdilution method; format: functional
Procedure, shortened: (§4)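 Trichophyton mentagrophytes was tested by twofold broth microdilution in MOPS-buffered RPMI 1640 with glutamine, pH 7.0, with final DMSO at most 2.5% (v/v). Incubation was static, dark and humid at 35 °C, and plates were read at 72 and 120 h.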

Pichia kudriavzevii [20] = assay: Antifungal activity against Candida krusei E28 after 48 hrs by broth microdilution method; format: functional; procedure, shortened: as §3
Lichtheimia corymbifera [21] = assay: Antifungal activity against Absidia corymbifera 272 after 48 hrs by broth microdilution method; format: functional; procedure, shortened: as §3
Trichosporon beigelii [22] = assay: Antifungal activity against Trichosporon beigelii 1188 after 24 hrs by broth microdilution method; format: functional; procedure, shortened: as §3
[23] = tested on: Trichophyton mentagrophytes; assay: Antifungal activity against Trichophyton mentagrophytes 445 after 120 hrs by broth microdilution method; format: functional; procedure, shortened: as §4
Aspergillus fumigatus [24] = assay: Antifungal activity against Aspergillus fumigatus 231 after 48 hrs by broth microdilution method; format: functional; procedure, shortened: as §3

Compound | MIC [1] [µg/mL] | Activity (Enterobacter sp.) | Activity (Staphylococcus aureus [2]) | MIC (Mycobacterium kansasii) [µg/mL] | Activity (Staphylococcus aureus [3]) | MIC (Mycobacterium avium [4]) [µg/mL] | Activity (Klebsiella pneumoniae [5]) | Activity (Pseudomonas aeruginosa) | Activity (Escherichia coli) | Activity [6] | Activity (Klebsiella pneumoniae [7]) | MIC (Mycobacterium avium [8]) [µg/mL] | other results
CCCCCCNc1nc(C(N)=O)cnc1C#N | 12.5 (≈ 50.5 µM) | inactive | inactive | > 200 | inactive | > 200 | inactive | inactive | inactive | inactive | inactive | > 200 | –
CCCCCCCNc1nc(C(N)=O)cnc1C#N | 12.5 (≈ 47.8 µM) | inactive | inactive | 100 (≈ 383 µM) | inactive | 100 (≈ 383 µM) | inactive | inactive | inactive | inactive | inactive | 100 (≈ 383 µM) | –
CCCCNc1nc(C(N)=O)cnc1C#N | > 200 | inactive | inactive | > 200 | inactive | > 200 | inactive | inactive | inactive | inactive | inactive | > 200 | –
CCNc1nc(C(N)=O)cnc1C#N | 100 (≈ 523 µM) | inactive | inactive | > 200 | inactive | > 200 | inactive | inactive | inactive | inactive | inactive | > 200 | –
NYSTATIN | – | – | – | – | – | – | – | – | – | – | – | – | MIC (Trichosporon beigelii [9]): 1.95 µM; MIC (Candida tropicalis [10]): 3.9 µM; MIC (Pichia kudriavzevii [11]): 1.95 µM; MIC (Nakaseomyces glabratus [12]): 1.95 µM; MIC (Aspergillus fumigatus [13]): 1.95 µM; MIC (Candida tropicalis [14]): 1.95 µM; MIC (Lichtheimia corymbifera [15]): 15.6 µM; MIC (Nakaseomyces glabratus [16]): 1.95 µM; MIC (Candida albicans [17]): 1.95 µM; MIC (Candida albicans [18]): 0.98 µM; MIC [19]: 3.9 µM; MIC (Pichia kudriavzevii [20]): 3.9 µM; MIC (Lichtheimia corymbifera [21]): 31.2 µM; MIC (Trichosporon beigelii [22]): 1.95 µM; MIC [23]: 7.81 µM; MIC (Aspergillus fumigatus [24]): 3.9 µM
N#Cc1ncc(C(N)=O)nc1N1CCOCC1 | > 200 | inactive | inactive | > 200 | inactive | > 200 | inactive | inactive | inactive | inactive | inactive | > 200 | –
CNc1nc(C(N)=O)cnc1C#N | 200 (≈ 1130 µM) | inactive | inactive | > 200 | inactive | > 200 | inactive | inactive | inactive | inactive | inactive | > 200 | –
CCCNc1nc(C(N)=O)cnc1C#N | 50 (≈ 244 µM) | inactive | inactive | > 200 | inactive | > 200 | inactive | inactive | inactive | inactive | inactive | > 200 | –
NC(=O)c1cnccn1 [PYRAZINAMIDE] | 12.5 (≈ 102 µM) | – | – | > 200 | – | > 200 | – | – | – | – | – | > 200 | –
CCCCCCCCNc1nc(C(N)=O)cnc1C#N | > 200 | inactive | inactive | > 200 | inactive | > 200 | inactive | inactive | inactive | inactive | inactive | > 200 | –
N#Cc1ncc(C(N)=O)nc1NC1CCCC1 | > 200 | inactive | inactive | > 200 | inactive | > 200 | inactive | inactive | inactive | inactive | inactive | > 200 | –
CCN(CC)c1nc(C(N)=O)cnc1C#N | > 200 | inactive | inactive | > 200 | inactive | > 200 | inactive | inactive | inactive | inactive | inactive | > 200 | –
N#Cc1ncc(C(N)=O)nc1NC1CCCCCC1 | > 200 | inactive | inactive | > 200 | inactive | > 200 | inactive | inactive | inactive | inactive | inactive | > 200 | –
CN1CCN(c2nc(C(N)=O)cnc2C#N)CC1 | > 200 | inactive | inactive | > 200 | inactive | > 200 | inactive | inactive | inactive | inactive | inactive | > 200 | –
N#Cc1ncc(C(N)=O)nc1NC1CCCCC1 | > 200 | inactive | inactive | > 200 | inactive | > 200 | inactive | inactive | inactive | inactive | inactive | > 200 | –
OC(Cn1cncn1)(Cn1cncn1)c1ccc(F)cc1F [FLUCONAZOLE] | – | – | – | – | – | – | – | – | – | – | – | – | MIC (Trichosporon beigelii [9]; Trichosporon beigelii, 1188, 48 h): 500 µM (≈ 153 µg/mL); MIC (Candida tropicalis [10]; Candida tropicalis, 156, 48 h): > 500 µM; MIC (Pichia kudriavzevii [11]; E28, 24 h): 125 µM (≈ 38.3 µg/mL); MIC (Nakaseomyces glabratus [12]): 250 µM (≈ 76.6 µg/mL); MIC (Aspergillus fumigatus [13]; Aspergillus fumigatus, 231, 24 h): > 500 µM; MIC (Candida tropicalis [14]; Candida tropicalis, 156, 24 h): > 500 µM; MIC (Lichtheimia corymbifera [15]; Lichtheimia corymbifera, 272, 24 h): > 500 µM; MIC (Nakaseomyces glabratus [16]): 62.5 µM (≈ 19.1 µg/mL); MIC (Candida albicans [17]; ATCC 44859, 48 h): 0.24 µM (≈ 0.0735 µg/mL); MIC (Candida albicans [18]; ATCC 44859, 24 h): 0.24 µM (≈ 0.0735 µg/mL); MIC ([19]; Trichophyton mentagrophytes, 445, 72 h): 7.81 µM (≈ 2.39 µg/mL); MIC (Pichia kudriavzevii [20]; E28, 48 h): 250 µM (≈ 76.6 µg/mL); MIC (Lichtheimia corymbifera [21]; Lichtheimia corymbifera, 272, 48 h): > 500 µM; MIC (Trichosporon beigelii [22]; Trichosporon beigelii, 1188, 24 h): 250 µM (≈ 76.6 µg/mL); MIC ([23]; Trichophyton mentagrophytes, 445, 120 h): 125 µM (≈ 38.3 µg/mL); MIC (Aspergillus fumigatus [24]; Aspergillus fumigatus, 231, 48 h): > 500 µM
